Test results as given in PubChem BioAssay AID504524 (Sanford-Burnham Center for Chemical Genomics, 2011).
Calls of active or inactive are those of the source.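 The calls were made as follows: active = mean EC50 below 10 µM; inactive = the rest.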

target: Apelin receptor (Homo sapiens) (UniProt P35414); assay: apelin receptor activation by small molecules – cell-based, CHO-K1 AGTRL-1, PathHunter luminescence, set 5, SAR follow-up (AID 504524); conditions: CHO-K1 AGTRL-1 PathHunter beta-arrestin
How it was run: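 Assay system: CHO-K1 cells, APJ and β-arrestin complementation reporter; incubation: overnight seeding, 90 min exposure at 25 °C, 60 min detection; dosing: compounds tested as a dose-response series; signal: β-Gal complementation luminescence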

Apelin receptor (Homo sapiens), sequence (P35414 whole entry, looked up): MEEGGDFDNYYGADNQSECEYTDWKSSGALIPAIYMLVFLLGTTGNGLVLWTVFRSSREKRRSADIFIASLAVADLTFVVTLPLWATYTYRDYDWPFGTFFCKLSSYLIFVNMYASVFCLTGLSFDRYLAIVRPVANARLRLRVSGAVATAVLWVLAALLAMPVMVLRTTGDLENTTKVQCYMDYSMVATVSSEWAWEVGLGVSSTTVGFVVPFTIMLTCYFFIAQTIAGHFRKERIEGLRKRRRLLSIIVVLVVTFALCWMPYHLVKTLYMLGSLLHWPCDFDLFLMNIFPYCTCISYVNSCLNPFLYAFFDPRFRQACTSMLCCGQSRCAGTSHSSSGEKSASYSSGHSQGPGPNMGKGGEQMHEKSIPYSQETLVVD

| Compound | EC50 |
| --- | --- |
| CC1=CC(=O)C(C2CCCCC2)=C/C1=N/OS(=O)(=O)c1cccc(C#N)c1 | 5.13 µM |
| CC1=CC(=O)C(C(C)(C)C)=C/C1=N\OS(=O)(=O)C1CCCCC1 | inactive |
| CC1=CC(=O)C(C2CCCCC2)=C/C1=N\OS(=O)(=O)c1cccc(Cl)c1 | 2.61 µM |
| O=C1C=CC(=NOS(=O)(=O)c2ccccc2)C=C1c1ccccc1 | > 79 µM (inactive) |
| CC1=CC(=O)C(C(C)(C)C)=C/C1=N\OS(=O)(=O)c1cccc(Cl)c1 | 7.8 µM |
| CC1=CC(=O)C(C(C)(C)C)=C/C1=N/OS(=O)(=O)c1cccc(Br)c1 | inactive |
| CC1=CC(=O)C(C(C)C)=C/C1=N\OS(=O)(=O)c1cccc(Cl)c1 | 3.17 µM |
| CC1=CC(=O)C(C(C)(C)C)=C/C1=N\OS(=O)(=O)c1ccccc1Cl | 8.69 µM |
| CC(C)C1=CC(=NOS(=O)(=O)c2ccccc2)C=CC1=O | 4.96 µM |
| CC1=CC(=O)C(C2CCCCC2)=C/C1=N/OS(=O)(=O)c1cccc(Br)c1 | 6.03 µM |
| CC1=CC(=O)C(C(C)C)=C/C1=N\OS(=O)(=O)c1ccccc1Cl | 1.94 µM |
| COc1cccc(S(=O)(=O)O/N=C2\C=C(C3CCCCC3)C(=O)C=C2C)c1 | 5.53 µM |
| CC1=CC(=O)C(C(C)(C)C)=C/C1=N\OS(=O)(=O)c1c(Cl)cccc1Cl | 7.9 µM |
| CC1=CC(=O)C(C(C)C)=C/C1=N/OS(=O)(=O)c1cccc(Br)c1 | 3.16 µM |
| CC1=CC(=O)C(C(C)C)=C/C1=N/OS(=O)(=O)c1cccc(C#N)c1 | 1.96 µM |
| CC1=CC(=O)C(C2CCCCC2)=C/C1=N/OS(=O)(=O)c1cccc(C)c1 | 5.49 µM |

| Compound | EC50 |
| --- | --- |
| COc1cccc(S(=O)(=O)O/N=C2\C=C(C(C)(C)C)C(=O)C=C2C)c1 | 7.96 µM |
| COc1cccc(S(=O)(=O)O/N=C2\C=C(C(C)C)C(=O)C=C2C)c1 | 5.23 µM |
| CC1=CC(=O)C(C(C)C)=C/C1=N\OS(=O)(=O)c1c(Cl)cccc1Cl | 3.53 µM |
| CC1=CC(=O)C(C(C)C)=C/C1=N/OS(=O)(=O)c1cccc(C)c1 | 5.68 µM |
| CC1=CC(=O)C(C(C)C)=C/C1=N\OS(=O)(=O)c1cn(C)cn1 | inactive |
| N#Cc1ccc(S(=O)(=O)ON=C2C=CC(=O)C(c3ccccc3)=C2)cc1 | > 79 µM (inactive) |
| CC1=CC(=O)C(C2CCCCC2)=C/C1=N\OS(=O)(=O)c1c(Cl)cccc1Cl | 3.59 µM |
| Cc1cc(N=O)c(C(C)C)cc1O | > 79 µM (inactive) |
| CC1=CC(=O)C(C(C)(C)C)=C/C1=N\OS(=O)(=O)c1cn(C)cn1 | 10 µM |
| CC1=CC(=O)C(C2CCCCC2)=C/C1=N\OS(=O)(=O)c1cn(C)cn1 | 6.36 µM |
| CC1=CC(=O)C(C(C)(C)C)=C/C1=N/OS(=O)(=O)c1cccc(C#N)c1 | 3.21 µM |
| CC1=CC(=O)C(C(C)C)=C/C1=N\OS(=O)(=O)C1CCCCC1 | inactive |
| CC1=CC(=O)C(C2CCCCC2)=C/C1=N\OS(=O)(=O)c1ccccc1Cl | 6.5 µM |
| CC1=CC(=O)C(C(C)(C)C)=C/C1=N/OS(=O)(=O)c1cccc(C)c1 | 9.59 µM |
| Cc1cc(O)c(C(C)(C)C)cc1N=O | > 79 µM (inactive) |
